Results as given in ChEMBL document CHEMBL1142412, “Bis-(-)-nor-meptazinols as novel nanomolar cholinesterase inhibitors with high inhibitory potency on amyloid-beta aggregation” (J Med Chem, 2008).

Legend:
Mus musculus = species on record: Mus musculus; assay: Selectivity for mouse brain AChE over mouse serum BChE; type: tissue-based
Acetylcholinesterase [1] = target: T1, Acetylcholinesterase (Homo sapiens, UniProt P22303); assay: Inhibition of human recombinant AChE-induced amyloid beta aggregation by thioflavin T fluorescence method
How it was run: (§1)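 Aβ(1–40), stock from HFIP, dissolved in DMSO, final 230 µM, incubated 48 h at room temperature in 0.215 M sodium phosphate pH 8.0 with human recombinant AChE (final 2.3 µM, Aβ:AChE 100:1) ± inhibitor. […] Run in duplicate.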

Acetylcholinesterase [2] = target: T1, Acetylcholinesterase; assay: Inhibition of human recombinant AChE-induced amyloid beta aggregation at 100 uM by thioflavin T fluorescence method; how it was run: as §1
Acetylcholinesterase [3] = target: T1, Acetylcholinesterase; assay: Inhibition of human recombinant AChE-induced amyloid beta aggregation at 200 uM by thioflavin T fluorescence method; how it was run: as §1
Cholinesterase = Cholinesterase (Mus musculus, UniProt Q03311); assay: Inhibition of mouse serum BChE
How it was run: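 Modified Ellman assay with mouse serum as the enzyme source. Inhibitor at several concentrations, preincubated 20 min at 37 °C with DTNB. Substrate butyrylthiocholine iodide 0.05 mM. ΔA412 read at 25 °C. IC50 by nonlinear regression of log concentration–response. Mean ± SEM of at least three independent measures.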

Acetylcholinesterase [4] = target: T2, Acetylcholinesterase (Mus musculus, UniProt P21836); assay: Inhibition of mouse brain AChE
T2 sequence (P21836 whole entry): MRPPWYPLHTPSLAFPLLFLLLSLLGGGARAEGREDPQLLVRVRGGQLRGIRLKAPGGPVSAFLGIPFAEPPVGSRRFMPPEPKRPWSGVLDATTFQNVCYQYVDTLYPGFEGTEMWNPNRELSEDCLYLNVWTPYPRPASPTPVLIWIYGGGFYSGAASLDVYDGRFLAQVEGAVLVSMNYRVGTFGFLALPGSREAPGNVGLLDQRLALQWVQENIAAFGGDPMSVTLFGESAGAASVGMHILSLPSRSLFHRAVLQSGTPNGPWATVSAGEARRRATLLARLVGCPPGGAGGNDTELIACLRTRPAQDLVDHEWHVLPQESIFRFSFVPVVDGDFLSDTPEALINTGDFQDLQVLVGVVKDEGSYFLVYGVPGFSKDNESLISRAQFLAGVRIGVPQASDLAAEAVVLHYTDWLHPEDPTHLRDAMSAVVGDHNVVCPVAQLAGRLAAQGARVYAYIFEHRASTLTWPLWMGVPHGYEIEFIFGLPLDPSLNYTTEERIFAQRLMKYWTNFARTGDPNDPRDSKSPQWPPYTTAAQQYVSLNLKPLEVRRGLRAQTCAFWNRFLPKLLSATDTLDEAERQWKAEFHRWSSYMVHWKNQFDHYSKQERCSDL

T1 sequence (P22303 whole entry): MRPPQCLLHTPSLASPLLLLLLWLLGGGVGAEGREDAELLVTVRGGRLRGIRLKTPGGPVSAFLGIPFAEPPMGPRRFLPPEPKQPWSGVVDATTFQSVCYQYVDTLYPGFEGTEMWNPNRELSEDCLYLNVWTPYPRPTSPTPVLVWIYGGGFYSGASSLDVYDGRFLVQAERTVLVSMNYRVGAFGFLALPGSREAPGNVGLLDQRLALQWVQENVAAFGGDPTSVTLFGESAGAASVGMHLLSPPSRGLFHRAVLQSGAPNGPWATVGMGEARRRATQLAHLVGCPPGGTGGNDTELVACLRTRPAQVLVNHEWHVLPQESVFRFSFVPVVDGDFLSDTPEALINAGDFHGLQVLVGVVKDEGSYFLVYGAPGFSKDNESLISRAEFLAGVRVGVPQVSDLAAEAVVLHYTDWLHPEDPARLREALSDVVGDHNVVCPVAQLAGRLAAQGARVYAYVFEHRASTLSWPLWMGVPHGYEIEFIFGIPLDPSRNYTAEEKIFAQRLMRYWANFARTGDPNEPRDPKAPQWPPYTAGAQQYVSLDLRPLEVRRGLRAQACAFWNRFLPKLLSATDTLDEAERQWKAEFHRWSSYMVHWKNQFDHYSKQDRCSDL
Cholinesterase, sequence (Q03311 whole entry): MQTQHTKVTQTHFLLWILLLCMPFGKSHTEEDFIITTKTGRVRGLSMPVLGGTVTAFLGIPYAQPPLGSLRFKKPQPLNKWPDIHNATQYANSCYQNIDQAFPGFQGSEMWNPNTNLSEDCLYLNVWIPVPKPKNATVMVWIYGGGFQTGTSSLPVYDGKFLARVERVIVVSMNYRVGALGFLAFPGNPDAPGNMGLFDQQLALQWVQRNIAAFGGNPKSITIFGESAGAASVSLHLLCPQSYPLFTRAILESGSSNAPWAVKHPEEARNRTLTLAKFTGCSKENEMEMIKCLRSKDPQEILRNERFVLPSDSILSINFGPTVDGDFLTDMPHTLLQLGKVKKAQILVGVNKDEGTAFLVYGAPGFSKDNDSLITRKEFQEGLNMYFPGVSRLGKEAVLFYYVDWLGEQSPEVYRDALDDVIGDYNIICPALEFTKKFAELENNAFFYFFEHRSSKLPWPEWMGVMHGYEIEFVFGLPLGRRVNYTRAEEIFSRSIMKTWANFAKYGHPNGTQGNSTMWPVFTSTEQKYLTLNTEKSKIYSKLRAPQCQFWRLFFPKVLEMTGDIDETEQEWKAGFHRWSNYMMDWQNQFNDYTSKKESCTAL

| Structure (SMILES) | Ratio IC50 (Mus musculus) | inhibition (Acetylcholinesterase [2]) [%] | inhibition (Acetylcholinesterase [3]) [%] | other results |
| --- | --- | --- | --- | --- |
| CC[C@@]1(c2cccc(O)c2)CCCCN(CCCCCCCCCCN2CCCC[C@@](CC)(c3cccc(O)c3)C2)C1 | 1.8 | 95.8 | 98.4 | IC50 (Acetylcholinesterase [1]): 5.8 µM |
| CC[C@@]1(c2cccc(O)c2)CCCCN(CCCN2CCCC[C@@](CC)(c3cccc(O)c3)C2)C1 | 0.0031 |  |  |  |
| CC[C@@]1(c2cccc(O)c2)CCCCN(CCCCCCCCN2CCCC[C@@](CC)(c3cccc(O)c3)C2)C1 | 0.8 | 0 | 15.2 |  |
| CC[C@@]1(c2cccc(O)c2)CCCCN(CCCCN2CCCC[C@@](CC)(c3cccc(O)c3)C2)C1 | 0.0049 |  |  |  |
| CCC1(c2cccc(O)c2)CCCCN(C)C1 (single isomer, unassigned; (-)) [MEPTAZINOL] | 0.37 |  | 0 | IC50 (Cholinesterase): 15 µM; IC50 (Acetylcholinesterase [4]): 41 µM |
| CC[N+](C)(CC)CCC[n+]1c(-c2ccccc2)c2cc(N)ccc2c2ccc(N)cc21 |  | 85.6 | 98.6 |  |
| CC[C@@]1(c2cccc(O)c2)CCCCN(CCCCCCN2CCCC[C@@](CC)(c3cccc(O)c3)C2)C1 | 0.098 |  |  |  |
| CC[C@@]1(c2cccc(O)c2)CCCCN(CCN2CCCC[C@@](CC)(c3cccc(O)c3)C2)C1 | 0.0029 |  |  |  |
| CC[C@@]1(c2cccc(O)c2)CCCCN(CCCCCCCN2CCCC[C@@](CC)(c3cccc(O)c3)C2)C1 | 0.38 |  |  |  |
| CC[C@@]1(c2cccc(O)c2)CCCCN(CCCCCCCCCCCN2CCCC[C@@](CC)(c3cccc(O)c3)C2)C1 | 3.1 |  |  |  |
| CCC1(c2cccc(O)c2)CCCCN(CCCCCN2CCCC[C@@](CC)(c3cccc(O)c3)C2)C1 (single isomer, unassigned; (-)) | 0.048 |  |  | IC50 (Cholinesterase): 0.192 µM; IC50 (Acetylcholinesterase [4]): 1 µM |
| CC[C@@]1(c2cccc(O)c2)CCCCN(CCCCCCCCCCCCN2CCCC[C@@](CC)(c3cccc(O)c3)C2)C1 | 2.4 |  |  |  |
| CC[C@@]1(c2cccc(O)c2)CCCCN(CCCCCCCCCN2CCCC[C@@](CC)(c3cccc(O)c3)C2)C1 | 2.6 | 90.8 | 99.2 | IC50 (Acetylcholinesterase [1]): 16.6 µM |
